# The sample as a whole holds a higher share of hits than the screen did.
# PTK2B oligo ant = blocks oligomerization of human Pyk2 in cells | Q293 cells, Pyk2 FERM NanoBiT luminescence; hits give low values | z-score (the deposit names both 25 µM and 10 µM) | 99,000 tested, 0.83% active;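 active = Z-score of -3 or lower, scaled per plate to the spread of control and sample wells; inactive = z-score above -3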;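 also: negative z-score means lost luminescence so less FERM oligomerization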
# Target sequence (Q14289 whole entry, looked up): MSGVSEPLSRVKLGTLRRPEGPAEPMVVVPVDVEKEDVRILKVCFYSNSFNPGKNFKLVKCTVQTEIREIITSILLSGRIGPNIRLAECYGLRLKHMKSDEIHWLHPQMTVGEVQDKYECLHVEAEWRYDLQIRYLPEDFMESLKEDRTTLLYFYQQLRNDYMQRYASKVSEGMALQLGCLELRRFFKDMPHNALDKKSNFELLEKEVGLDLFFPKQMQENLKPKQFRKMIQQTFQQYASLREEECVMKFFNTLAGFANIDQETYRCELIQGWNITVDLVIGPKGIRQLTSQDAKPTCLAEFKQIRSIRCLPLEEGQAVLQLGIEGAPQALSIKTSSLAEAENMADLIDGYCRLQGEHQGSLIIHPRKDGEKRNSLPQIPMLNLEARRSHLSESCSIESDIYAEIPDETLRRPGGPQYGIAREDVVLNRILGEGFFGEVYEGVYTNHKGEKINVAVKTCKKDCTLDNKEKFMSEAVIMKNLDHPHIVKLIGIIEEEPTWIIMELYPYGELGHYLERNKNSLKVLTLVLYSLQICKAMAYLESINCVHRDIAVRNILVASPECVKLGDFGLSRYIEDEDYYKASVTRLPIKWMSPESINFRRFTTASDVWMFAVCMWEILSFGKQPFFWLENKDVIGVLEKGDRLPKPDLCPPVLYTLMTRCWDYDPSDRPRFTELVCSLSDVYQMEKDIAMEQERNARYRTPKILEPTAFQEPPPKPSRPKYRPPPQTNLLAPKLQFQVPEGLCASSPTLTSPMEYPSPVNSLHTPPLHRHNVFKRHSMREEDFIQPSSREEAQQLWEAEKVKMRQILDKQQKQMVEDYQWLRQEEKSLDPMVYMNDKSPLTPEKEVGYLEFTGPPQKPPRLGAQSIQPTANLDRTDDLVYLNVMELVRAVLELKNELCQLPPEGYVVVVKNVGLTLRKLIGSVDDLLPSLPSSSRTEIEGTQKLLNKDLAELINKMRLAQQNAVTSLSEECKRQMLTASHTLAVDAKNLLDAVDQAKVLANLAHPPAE
# HCT116 bCat-KO = beta-catenin-lacking colon tumor cell growth suppression; HCT116 beta-catenin knockout viability, CellTiter-Glo, 60 h; hits give low values; viability, % at 10 µM; 140,000 tested, 1.5% active;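 active = viability at or under a set limit, the compound median less 4 SD, cut at about 6% in these data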;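 also: 0% = Hyamine 1622 control at 20 µM and 100% = untreated cell control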
# HCT116 PTEN-null = growth suppressors of cells with PTEN tumor suppressor deletion; HCT116 PTEN-null viability, CellTiter-Glo, 60 h; hits give low values; viability, % at 10 µM; 140,000 tested, 1.2% active;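 active = viability at or below a set limit, 4 SD under the median of all tested compounds, cut at about 3.7% in these data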;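 also: PTEN knockout HCT116 line with beta catenin targeted HCT116 as companion control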
# HUVEC prolif 384 = blocks proliferation of human endothelial cells. viability, % at 10 µM (by protocol). 86,000 tested, 1.1% active. AID 648. HUVEC proliferation, CellTiter-Glo luminescence, 72 h; hits give low values;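 active = viability at or below 30%; inactive = viability above 30%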;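 also: 100% = median luminescence of DMSO-only cell control wells on each plate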
# H69AR growth 86K = growth inhibitors of human H69AR lung tumor cells; 85,000 tested, 6% active; viability, % at 10 µM; H69AR lung tumor viability, ATP luminescence, 72 h; hits give low values;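 active = viability at or below 40%; inactive = viability above 40%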;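 also: multidrug resistant small cell line overexpressing MRP-1 efflux transporter; 100% = mean luminescence of untreated control wells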
# Lung fibro prol = blocks proliferation of human lung fibroblasts; 85,000 tested, 1.1% active; LL 47 human lung fibroblast viability, ATP luminescence; hits give low values; viability, % at 10 µM;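 active = viability at or below 50% in the single dose screen; inactive = viability above 50%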;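 also: compound exposure lasted 72 h before the ATP readout; 100% = median luminescence of untreated cell-only wells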
#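 Test system: LL 47 human lung fibroblasts / Quantity: 1,150 cells in each well / Medium: IMEM growth medium with 15% fetal bovine serum / Incubation: 72 h compound exposure at 37 °C after overnight plating / Detection: CellTiter-Glo luminescence measuring cellular ATP / Read-out: % viability versus median cells-only luminescence / Benchmarks: cell-only wells, no compound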
# The depositor's hits bear a star; · = not tested or not shown; ! = not active in a repeat.
SMILES,PTK2B oligo ant,HCT116 bCat-KO,HCT116 PTEN-null,HUVEC prolif 384,H69AR growth 86K,Lung fibro prol
Cc1ccc(CN2C(=O)NC(=O)C3(Cc4c(nc5ccccn5c4=O)N4CCCCCC43)C2=O)cc1 (stereo not given),-1.56,73.6,54.7,87.9,39.3*,100.0
CC12CN3CC(C)(CN(C1)C3c1cccs1)C2O (stereo not given),0.7,99.7,104.5,100.0,81.7,100.4
CCCCCc1nc2ccccc2c(=O)n1-c1ccccc1[N+](=O)[O-],·,79.5,72.0,·,·,·
COC1=CC(=O)OC(/C=C/c2ccccc2)C1 (stereo not given),·,83.7,100.6,110.1,87.6,105.9
O=C(CCCOc1ccc(Cl)cc1Cl)N1CCC2(CC1)OCCO2,-0.94,92.2,87.2,102.2,80.5,107.2
CCCC(C)(COC(N)=O)COC(=O)NC(C)C (stereo not given),·,107.2,96.0,97.3,93.2,99.8
CN1C(=O)C(=Cc2ccc(-c3cccc(Cl)c3)o2)C(=O)N(C)C1=O,·,95.2,89.2,·,·,·
O=c1[nH]c(=O)n(CCC2=CCCCC2)c(O)c1/C=N/Nc1ccccc1,·,86.2,81.1,·,·,·
Cn1c(O)c(C=NC2CC3CCC2(C)C3(C)C)c(=O)[nH]c1=O (stereo not given),0.88,84.4,91.0,97.0,85.8,97.6
O=C(CSC1c2ccccc2-c2ccccc21)N/N=C/c1ccccc1O,-1.08,9.3,12.3,27.0*,17.6*,40.7*
Cc1cc2c(C(C)C)c(O)c(O)c(C=O)c2c(O)c1-c1c(C)cc2c(C(C)C)c(O)c(O)c(C=O)c2c1O,·,4.8*,1.9*!,3.0*,0.6*,28.5*!
N=C(N)c1c(O)n(C2CCCCC2)c(=O)n(C2CCCCC2)c1=O,-2.09,30.1,13.2,2.5*,1.1*,31.0*
C[N+]1(C)CCN(c2ccccc2)CC1,·,91.9,97.9,95.8,97.0,94.0
CCCS(=O)(=O)N1CCC(C(=O)N2CCC3(CC2)OCCO3)CC1,0.31,90.8,101.3,100.4,84.2,42.2*
O=c1[nH]c(=O)n(CCC2=CCCCC2)c(O)c1C=NC1CCN(Cc2ccccc2)CC1,0.97,38.5,29.0,96.2,32.4*,95.5
O=[N+]([O-])c1ccc(N2CCCC2)cc1N/N=C1\CN2CCC1CC2,·,70.8,74.5,·,·,·
CCN(CC)c1ccc(N=Cc2c(O)n(CCC3=CCCCC3)c(=O)[nH]c2=O)cc1,-1.75,58.5,47.1,70.7,16.6*,88.5
O=C(Cn1cc(C(=O)c2ccccc2F)c2ccccc21)NCc1ccco1,-3.23*,99.4,88.0,74.2,111.7,43.1*
Cc1ccnc(-n2c(-c3ccco3)nc3ccccc3c2=O)c1,-0.26,92.9,105.8,101.7,92.6,91.7
COc1ccc(-n2c(C)nc3cc(C(=O)N4CCC5(CC4)OCCO5)ccc32)cc1,0.48,47.5,45.2,79.8,28.6*,91.6
O=C(COc1ccc(Cl)cc1)N1CCN(C/C=C/c2ccccc2)CC1,0.89,68.2,65.8,83.6,27.3*,79.9
CC/C(=C\C=C\[C@@H]1C=C[C@@H]2CCC[C@H]2[C@@H]1C(=O)c1ccc[nH]1)[C@@H]1O[C@@H]([C@@H](C)C(=O)O)CC[C@@H]1C,·,18.8,27.1,12.4*,15.0*,38.0*
Cc1nc2cc(C(=O)N3CCC4(CC3)OCCO4)ccc2n1-c1ccc(Br)cc1,-0.57,97.0,99.6,95.8,55.9,89.4
Cc1c(/C=C2/CC3C4CC=C5CC(O)CCC5(C)C4CCC3(C)C2=O)cnn1C (stereo not given),·,·,·,96.1,103.8,95.9
Cn1ncnc2c(=O)n(C)c(=O)nc1-2,-3.27*,·,·,·,·,·
SMILES,PTK2B oligo ant,HCT116 bCat-KO,HCT116 PTEN-null,HUVEC prolif 384,H69AR growth 86K,Lung fibro prol
COc1ccc(C(O)c2ccccc2OP(=O)(N(C)C)N(C)C)cc1 (stereo not given),·,87.0,94.9,·,·,·
CCOC(=O)CC1=C(C(=O)OCC)C2(C(=O)N1CC(=O)OC)C(C#N)=C(N)Oc1ccccc12 (stereo not given),-0.42,87.9,106.0,108.3,103.5,100.5
Fc1ccc(C2NCCc3[nH]cnc32)cc1 (stereo not given),·,89.7,94.1,·,·,·
O=C(Nc1ccc(Cl)cc1C(=O)c1ccccc1)c1ccc(Br)o1,-2.58,39.1,47.1,·,·,·
CC12CCC(=O)C=C1CCC1C2CCC2(C)C(O)CCC12 (stereo not given),·,88.3,92.7,29.5*,97.2,97.8
CN1C(=O)C(=Cc2ccccc2Oc2ccc(Cl)c(F)c2)C(=O)N(C)C1=O,-4.45*,79.8,89.2,·,·,·
FC(F)(F)c1ccc2c(c1)NP(=S)(N1CCOCC1)c1nccn1-2 (stereo not given),-0.37,98.4,84.2,94.4,66.3,94.3
O=C(COc1ccccc1)c1cn(Cc2ccccc2)c2ccccc12,·,76.3,67.2,·,·,·
CN1C2CCC1/C(=C/c1ccccn1)C(=O)/C2=C\c1ccccn1,1.56,1.8*,1.8*,·,·,·
Cc1cccc(-n2c(/C=C/c3ccc([N+](=O)[O-])o3)nc3ccccc3c2=O)c1,·,0.8*,0.6*,·,·,·
O=C(NC1(C(F)(F)F)Oc2ccccc2O1)N1CCC2(CC1)OCCO2,0.55,51.3,61.0,81.1,16.7*,101.1
Cc1cccc(N/N=C(\C(N)=O)C2=NC(C)(C)Cc3ccccc32)c1,·,63.6,58.6,·,·,·
COC(=O)C[C@]1(C(=O)OC)CN(C#N)N(c2ccc(Cl)cc2)C12c1ccccc1-c1ccccc12,-2.33,0.4*,1.2*,2.4*,0.6*,5.2*
O=C(N/N=C1/CN2CCC1CC2)c1cc2ccccc2cc1O,-0.54,76.0,75.3,107.5,37.5*,75.0
CCCCCc1nc2c(c(=O)c3ccccc3n2C)c(=O)n1C1CCCCCC1,·,1.5*,1.6*,·,·,·
N#CSCC(=O)N1c2ccccc2CCc2ccccc21,·,3.8*,2.5*,·,·,·
CCOP(=O)(OCC)C(NC(=O)c1ccc(C)cc1)=C(Cl)Cl,·,92.5,93.6,·,·,·
O=C(NC1(C(F)(F)F)Oc2ccc(Cl)cc2O1)N1CCC2(CC1)OCCO2 (stereo not given),2.5,66.1,65.6,52.8,31.6*,74.1
CCC(C)NC(=O)c1c(N)n(Cc2ccc3c(c2)OCO3)c2nc3ccccc3nc12 (stereo not given),-0.47,1.4*,1.4*,·,·,·
COC(=O)[C@@H]1[C@@H](C(=O)OC)C2(c3ccccc3-c3ccccc32)N(c2ccc(Cl)cc2)N1C#N,-2.44,0.8*,1.2*,2.7*,0.7*,3.3*
CCCCn1c(O)c(C=NC2CC3CCC2(C)C3(C)C)c(=O)[nH]c1=O (stereo not given),-2.14,56.0,35.6,97.8,15.0*,96.0
CCOCCCNC(=O)C1c2cc(OC)c(OC)cc2C(=O)N2CCCCC12 (stereo not given),·,89.3,90.6,·,·,·
CN1CCC(N(C)c2nc(-c3ccc([N+](=O)[O-])cc3)nc3ccccc23)CC1,-0.17,1.5*,1.5*,·,·,·
